From ChEMBL document CHEMBL3797057, “Synthesis and bioevaluation of substituted chalcones, coumaranones and other flavonoids as anti-HIV agents” (Bioorg Med Chem, 2016)
The source made the active and inactive calls. The calls are words filed in the database; no cut-off is given here.

Tests used:
[1] = Cytotoxicity against human TZM-bl cells assessed as inhibition of cell viability at 10 uM by CytoTox Glo assay relative to control; assay type: cell-based; conditions: for inhibition (INH): tzm, 10 µM; for cytotoxicity at 10 µM: TZM-bl cells, read-out: INH
Summary of the method: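 Replicate dishes of treated TZM-bl cells (50-60% confluent, compound at 10 µM in D10, triplicate) assayed with CytoTox Glo for dead and total cell numbers. Result is % difference in live-cell luminescence versus matched DMSO vehicle control.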

[2] = Cytotoxicity against human PM1 cells assessed as inhibition of cell viability at 10 uM by trypan blue dye exclusion method relative to control; assay type: cell-based; conditions: read-out: INH
Summary of the method: (§1)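 PM1 cells (1.5 × 10^5/0.1 mL) kept in R20 with compound or matched DMSO vehicle over the 5-day BaL propagation assay (10 min pre-treatment, 2 h infection, wash, re-treatment). Viability monitored by trypan blue dye exclusion.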

[3] = test system: Human immunodeficiency virus 1; assay: Antiviral activity against HIV1 BAL infected in human PM1 cells assessed as inhibition of viral propagation at 10 uM preincubated with cells for 10 mins followed by viral infection measured after 2 hrs by p24 ELISA relative to control; assay type: functional; conditions: for inhibition at 10 µM: Human immunodeficiency virus 1, BAL
Summary of the method: (§2)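 PM1 cells (1.5 × 10^5/0.1 mL) in R20 (RPMI 1640, 20% FBS, 10mM HEPES) given compound or matched DMSO 10 min, then infected with HIV-1 BaL at 150 TCID50/0.1 mL (MOI=0.001) for 2 h. Cells washed, resuspended in fresh R20 with compound or vehicle. Supernatants taken day 3; culture continued to day 5, supernatant assayed for HIV p24 by ELISA.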

[4] = test system: Human immunodeficiency virus 1; assay: Antiviral activity against HIV1 infected in human TZM-bl cells assessed as inhibition of viral infection at 10 uM preincubated with cells for 3 hrs followed by viral infection measured after 24 hrs by Bright Glo luciferase reporter gene assay relative to control; assay type: functional; conditions: Human immunodeficiency virus 1, TZM-bl
Summary of the method: (§3)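 TZM-bl cells at 50-60% confluence, in D10 medium, were pre-treated in triplicate with 10 µM compound or DMSO vehicle, for 5 min or 3 h. Virus was then added at 60 TCID50/0.1mL (MOI=0.01). After 24 h the cells were lysed for luciferase, read over 5 s/well. Result is % reduction in relative light units versus the virus+DMSO control.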

[5] = Cytotoxicity against human TZM-bl cells assessed as decrease in cell viability at IC50 by CytoTox Glo assay relative to control; assay type: cell-based
[6] = test system: Human immunodeficiency virus 1; assay: Antiviral activity against HIV1 BAL infected in human TZM-bl cells assessed as inhibition of viral infection; assay type: functional, organism-based; conditions: for IC50: Human immunodeficiency virus 1, BAL
Summary of the method: (§4)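 TZM-bl cells seeded at 6 × 10^4 cells/ml (6000 cells/well), left overnight, then at 50-60% confluence treated in triplicate with compound in D10 or DMSO vehicle. After 5 min, HIV-1 added at 60 TCID50/0.1mL (MOI=0.01). After 24 h at 37°C/5% CO2, cells lysed for Bright Glo luciferase. Inhibition is % reduction in RLU versus virus+DMSO control, with no-virus wells as baseline.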

[7] = test system: Human immunodeficiency virus 1; assay: Antiviral activity against HIV1 infected in human TZM-bl cells assessed as inhibition of viral infection at 10 uM preincubated with cells for 5 mins followed by viral infection measured after 24 hrs by Bright Glo luciferase reporter gene assay relative to control; assay type: functional; conditions: for inhibition at 10 µM: Human immunodeficiency virus 1, TZM-bl; summary of the method: as §3
[8] = test system: Human immunodeficiency virus 1; assay: Antiviral activity against HIV1 93UG067 clinical isolate infected in human TZM-bl cells assessed as inhibition of viral infection; assay type: functional, organism-based; summary of the method: as §4
[9] = test system: Human immunodeficiency virus 1; assay: Antiviral activity against HIV1 92UG029 clinical isolate infected in human TZM-bl cells assessed as inhibition of viral infection; assay type: functional, organism-based; summary of the method: as §4
[10] = test system: Human immunodeficiency virus 1; assay: Antiviral activity against HIV1 93UG070 clinical isolate infected in human TZM-bl cells assessed as inhibition of viral infection; assay type: functional, organism-based; summary of the method: as §4
[11] = test system: Human immunodeficiency virus 1; assay: Antiviral activity against HIV1 BAL infected in human PM1 cells assessed as inhibition of viral propagation at 5 uM preincubated with cells for 10 mins followed by viral infection measured after 2 hrs by p24 ELISA relative to control; assay type: functional; conditions: for inhibition at 5 µM: Human immunodeficiency virus 1, BAL; summary of the method: as §2
[12] = Cytotoxicity against human PM1 cells assessed as inhibition of cell viability at 5 uM by trypan blue dye exclusion method relative to control; assay type: cell-based; conditions: for cytotoxicity at 5 µM: PM1 cells, read-out: INH; for inhibition (INH): pm1, 5 µM; summary of the method: as §1
[13] = Cytotoxicity against human TZM-bl cells assessed as decrease in cell metabolic activity up to 10 uM by MTT reduction assay; assay type: ADME, cell-based
Summary of the method: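 Confluent TZM-bl cells exposed to compound up to 10 µM or matched vehicle; cell metabolic activity monitored by MTT reduction assay. Mean ± SEM, n=3.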

CHO = assay: Cytotoxicity against CHO cells assessed as decrease in cell proliferation after 48 hrs by MTS assay; assay type: cell-based, Cricetulus griseus
Summary of the method: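 CHO cells plated at 10,000 cells/mL, in triplicate, incubated overnight. Compound then added from DMSO stock, final DMSO <1%. After 48 h at 37°C in 5% CO2, MTS reagent was added for 4 h and absorbance read at 490 nm. IC50 taken from the plot of relative A490 versus concentration.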

[14] = Cytotoxicity against human PM1 cells assessed as cell viability at 10 uM by trypan blue dye exclusion method relative to control; assay type: cell-based; conditions: read-out: Activity; summary of the method: as §1

## COc1ccc(Br)cc1C1CC(=O)c2ccccc2O1 (centres undefined)
[1]
  inhibition (INH): Not Active

## CCOc1ccc(Cl)cc1-c1oc2ccccc2c(=O)c1O
[2]
  cytotoxicity at 10 µM: 25.8%
[3]
  inhibition: inactive
[4]
  inhibition at 10 µM: 54.1%
[5]
  Activity: 20%
[6]
  IC50: 12.6 µM
[1]
  cytotoxicity at 10 µM: 21.9%

## COc1cc(Br)cc(-c2oc3ccccc3c(=O)c2O)c1OC
[5]
  Activity: Non-toxic
[6]
  IC50: 30.9 µM
[7]
  inhibition at 10 µM: 25.9%
[1]
  inhibition (INH): Not Active

## COc1ccc(I)cc1/C=C/C(=O)c1ccccc1O
[7]
  inhibition at 10 µM: 99.7%
[1]
  cytotoxicity at 10 µM: 99.6%

## COc1ccc(Br)cc1-c1cc(=O)c2ccccc2o1
[1]
  cytotoxicity at 10 µM: 23.6%

## COc1ccc(Br)cc1/C=C/C(=O)c1c(O)cccc1OCc1ccccc1
[8]
  inhibition: Dose-dependent effect
[2]
  cytotoxicity at 10 µM: 61.7%
[3]
  inhibition at 10 µM: 99.9%
[4]
  inhibition at 10 µM: 90.5%
[5]
  Activity: Non-toxic
[6]
  inhibition: Dose-dependent effect
  IC50: 4.7 µM
[9]
  inhibition: Dose-dependent effect
[10]
  inhibition: Dose-dependent effect
[11]
  inhibition at 5 µM: 80%
[12]
  cytotoxicity at 5 µM: 0.6%
[13]
  Activity: Non-toxic
[7]
  inhibition at 10 µM: 86.5%
[1]
  cytotoxicity at 10 µM: 23.4%

## CCOc1ccc(Cl)cc1/C=C/C(=O)c1ccccc1O
[7]
  inhibition at 10 µM: 86.1%
[1]
  cytotoxicity at 10 µM: 86.4%

## CCOc1ccc(Br)cc1-c1oc2ccccc2c(=O)c1O
[2]
  cytotoxicity at 10 µM: 23.1%
[3]
  inhibition at 10 µM: 1.3%
[4]
  inhibition at 10 µM: 54.9%
[5]
  Activity: Non-toxic
[6]
  IC50: 10.4 µM
[11]
  inhibition: inactive
[12]
  cytotoxicity at 5 µM: 16.5%
[7]
  inhibition at 10 µM: 51.7%
[1]
  inhibition (INH): Not Active

## COc1ccc(C)cc1/C=C/C(=O)c1ccccc1O
[1]
  cytotoxicity at 10 µM: 46.9%

## COc1ccc(I)cc1-c1oc2ccccc2c(=O)c1O
[1]
  cytotoxicity at 10 µM: 15.3%

## COc1ccc(C)cc1-c1oc2ccccc2c(=O)c1O
[1]
  cytotoxicity at 10 µM: 4.8%

## COc1ccc(Cl)cc1-c1oc2ccccc2c(=O)c1O
[1]
  cytotoxicity at 10 µM: 23.5%

## CCOc1ccc(Cl)cc1/C=C/C(=O)c1c(O)cccc1OCc1ccccc1
[2]
  cytotoxicity at 10 µM: 12.3%
[3]
  inhibition at 10 µM: 95.8%
[4]
  inhibition at 10 µM: 79%
[11]
  inhibition at 5 µM: 65.8%
[12]
  inhibition (INH): Not Active
[7]
  inhibition at 10 µM: 64.8%
[1]
  cytotoxicity at 10 µM: 8.7%

## COc1ccccc1/C=C/C(=O)c1c(O)cccc1OCc1ccccc1
CHO; cho
  IC50: ND(toxic)

## CCOc1ccc(Br)cc1/C=C/C(=O)c1c(O)cccc1OCc1ccccc1
[3]
  inhibition at 10 µM: 92.3%
[14]
  viability at 10 µM: 96.8%
[4]
  inhibition at 10 µM: 89.9%
[11]
  inhibition at 5 µM: 72.2%
[12]
  inhibition (INH): Not Active
[7]
  inhibition at 10 µM: 60.2%
[1]
  inhibition (INH): Not Active

## COc1ccc(Br)cc1-c1oc2ccccc2c(=O)c1O
[5]
  Activity: Non-toxic
[6]
  IC50: 43.7 µM
[7]
  inhibition at 10 µM: 22.4%
[1]
  inhibition (INH): Not Active

## COc1ccccc1-c1oc2ccccc2c(=O)c1O
[5]
  Activity: Non-toxic
[6]
  IC50: 30.4 µM
[7]
  inhibition at 10 µM: 21.3%
[1]
  inhibition (INH): Not Active

## CCOc1ccc(Cl)cc1/C=C1\Oc2cccc(OCc3ccccc3)c2C1=O
[7]
  inhibition at 10 µM: 15.7%
[1]
  inhibition (INH): Not Active

## COc1cc(OC)c(/C=C/C(=O)c2ccccc2O)cc1Br
[7]
  inhibition at 10 µM: 28.6%
[1]
  cytotoxicity at 10 µM: 1.9%

## COc1ccccc1/C=C/C(=O)c1ccccc1O
[7]
  inhibition: inactive
[1]
  cytotoxicity at 10 µM: 16.5%

## COc1ccc(Br)cc1/C=C/C(=O)c1c(O)cccc1OC
[1]
  cytotoxicity at 10 µM: 90.4%

## COc1ccc(Cl)cc1/C=C/C(=O)c1ccccc1O
[1]
  cytotoxicity at 10 µM: 99.5%

## COc1ccccc1-c1cc(=O)c2ccccc2o1
[1]
  cytotoxicity at 10 µM: 39.5%

## COc1ccc(Br)cc1-c1cc(=O)c2c(OCc3ccccc3)cccc2o1
[5]
  Activity: Non-toxic
[6]
  IC50: 42.3 µM
[7]
  inhibition at 10 µM: 16.4%
[1]
  cytotoxicity at 10 µM: 6.5%

## CCOc1ccc(Br)cc1/C=C1\Oc2cccc(OCc3ccccc3)c2C1=O
[7]
  inhibition at 10 µM: 12.6%
[1]
  cytotoxicity at 10 µM: 8.4%

## CCOc1ccc(Br)cc1/C=C/C(=O)c1ccccc1O
[1]
  cytotoxicity at 10 µM: 51.9%

## COc1ccc(Br)cc1/C=C/C(=O)c1ccc2ccccc2c1O
[5]
  Activity: 90%
[6]
  IC50: 20 µM
[1]
  cytotoxicity at 10 µM: 19.9%

## COc1cc(Br)cc(/C=C/C(=O)c2ccccc2O)c1OC
[1]
  cytotoxicity at 10 µM: 72.3%

## COc1ccc(Br)cc1/C=C/C(=O)c1ccccc1O
[1]
  cytotoxicity at 10 µM: 62.6%

## COc1ccc(Br)cc1-c1cc(=O)c2c(O)cccc2o1
[1]
  cytotoxicity at 10 µM: 34.8%

## COc1ccc(Br)cc1/C=C1\Oc2cccc(OC)c2C1=O
CHO; Cricetulus griseus, CHO, 48 h, read-out: IC50
  IC50: 17.3 µM
[7]
  inhibition at 10 µM: 9.2%
[1]
  cytotoxicity at 10 µM: 0.2%

## CCCCCCCCOc1ccc(Br)cc1/C=C/C(=O)c1c(O)cccc1OCc1ccccc1
[4]
  inhibition at 10 µM: 27.9%
[7]
  inhibition at 10 µM: < 10%

## COc1ccccc1-c1cc(=O)c2c(O)cccc2o1
[5]
  Activity: 42%
[6]
  IC50: 4.4 µM
[7]
  inhibition at 10 µM: 83.8%
[1]
  cytotoxicity at 10 µM: 44.5%

## COc1cc(OC)c(-c2oc3ccccc3c(=O)c2O)cc1Br
[7]
  inhibition at 10 µM: 43.6%
[1]
  inhibition (INH): Not Active
